Experimental data as given in ChEMBL document CHEMBL3407400, “Design, synthesis and biological evaluations of chirally pure 1,2,3,4-tertrahydroisoquinoline analogs as anti-cancer agents” (Eur J Med Chem, 2015).
Values belong to the compound of their own block, whether it stands above or below them. Activity calls are given as the source filed them. No cut-off for these calls is given here.

How the values were obtained:
[1] = system: MCF7; experiment: Anticancer activity against human MCF7 cells after 48 hrs by MTT assay; format: functional, cell-based; conditions: MCF7, 48 h
Outline: (§1)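 Cell lines held in DMEM or MEM with 10% FBS and antibiotic-antimycotic at 37 °C, 5% CO2. Cells seeded at 1 × 10⁴ per well in DMEM with 10% FBS and left 24 h. Compounds diluted in medium and added alongside vehicle control for 48 h. MTT (5 mg/mL) added for 4 h, formazan dissolved in DMSO, absorbance read at 570 nm.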

[2] = system: A549; experiment: Anticancer activity against human A549 cells after 48 hrs by MTT assay; format: functional, cell-based; conditions: A549, 48 h; outline: as §1
[3] = system: DU-145; experiment: Anticancer activity against human DU145 cells after 48 hrs by MTT assay; format: functional, cell-based; conditions: DU-145, 48 h; outline: as §1
[4] = system: HeLa; experiment: Anticancer activity against human HeLa cells after 48 hrs by MTT assay; format: functional, cell-based; outline: as §1
[5] = system: HepG2; experiment: Anticancer activity against human HepG2 cells after 48 hrs by MTT assay; format: functional, cell-based; conditions: HepG2, 48 h; outline: as §1
[6] = system: DU-145; experiment: Cell cycle arrest in human DU145 cells assessed as subG1 phase at 1 uM after 48 hrs by propidium iodide based flow cytometry (reference value: 9.36 %); format: functional
[7] = system: DU-145; experiment: Cell cycle arrest in human DU145 cells assessed as G0/G1 phase at 1 uM after 48 hrs by propidium iodide based flow cytometry (reference value: 79.15 %); format: functional
[8] = system: DU-145; experiment: Cell cycle arrest in human DU145 cells assessed as S phase at 1 uM after 48 hrs by propidium iodide based flow cytometry (reference value: 1.65 %); format: functional
[9] = system: DU-145; experiment: Cell cycle arrest in human DU145 cells assessed as G2/M phase at 1 uM after 48 hrs by propidium iodide based flow cytometry (reference value: 6.75 %); format: functional
[10] = system: DU-145; experiment: Cell cycle arrest in human DU145 cells assessed as subG1 phase at 0.5 uM after 48 hrs by propidium iodide based flow cytometry (reference value: 9.36 %); format: functional
[11] = system: DU-145; experiment: Cell cycle arrest in human DU145 cells assessed as G0/G1 phase at 0.5 uM after 48 hrs by propidium iodide based flow cytometry (reference value: 79.15 %); format: functional
[12] = system: DU-145; experiment: Cell cycle arrest in human DU145 cells assessed as S phase at 0.5 uM after 48 hrs by propidium iodide based flow cytometry (reference value: 1.65 %); format: functional
[13] = system: DU-145; experiment: Cell cycle arrest in human DU145 cells assessed as G2/M phase at 0.5 uM after 48 hrs by propidium iodide based flow cytometry (reference value: 6.75 %); format: functional
[14] = target: Tubulin; experiment: Inhibition of tubulin (unknown origin) polymerization by fluorescence assay; format: protein-complex assay, Homo sapiens
[15] = system: DU-145; experiment: Disruption of microtubule network in human DU145 cells at 50 uM after 48 hrs by immunohistochemistry analysis; format: cell-based
[16] = system: DU-145; experiment: Induction of apoptosis in human DU145 cells assessed as DNA fragmentation at 0.5 uM after 48 hrs by agarose gel electrophoresis; format: functional, cell-based
Outline: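 DU-145 cells (1 × 10⁶) seeded, then treated 24 h later for 48 h. Lysate cleared, then digested with SDS/RNase A (2 h, 56 °C) and proteinase K (2 h, 37 °C). DNA precipitated with ammonium acetate and ice-cold ethanol, dissolved in TE. Laddering resolved on 2% agarose.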

[17] = system: DU-145; experiment: Induction of apoptosis in human DU145 cells assessed as activation of caspase 3 at 0.5 to 1 uM after 48 hrs by fluorometric assay relative to control; format: functional
Outline: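 DU-145 cells treated for 48 h. Fluorometric caspase-3 kit used: […] substrate added to cell lysate, 1 h at 37 °C. Fluorescence read at excitation 400 nm, emission 505 nm.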

[18] = system: DU-145; experiment: Induction of apoptosis in human DU145 cells assessed as down regulation of Bcl2 at 0.5 uM after 48 hrs by Western blot analysis relative to control; format: functional, cell-based
[19] = system: DU-145; experiment: Induction of apoptosis in human DU145 cells assessed as up regulation of Bax at 0.5 uM after 48 hrs by Western blot analysis relative to control; format: functional, cell-based
[20] = system: DU-145; experiment: Induction of apoptosis in human DU145 cells assessed as necrotic cells at 0.5 uM after 48 hrs by annexin V FITC/PI dual staining assay (reference value: 0.31 %); format: functional
[21] = system: DU-145; experiment: Induction of apoptosis in human DU145 cells assessed as viable cells at 0.5 uM after 48 hrs by annexin V FITC/PI dual staining assay (reference value: 96.45 %); format: functional; conditions: DU-145, 48 h, read-out: Activity
[22] = system: DU-145; experiment: Induction of apoptosis in human DU145 cells assessed as late apoptotic cells at 0.5 uM after 48 hrs by annexin V FITC/PI dual staining assay (reference value: 2.47 %); format: functional
[23] = system: DU-145; experiment: Induction of apoptosis in human DU145 cells assessed as early apoptotic cells at 0.5 uM after 48 hrs by annexin V FITC/PI dual staining assay (reference value: 0.77 %); format: functional
[24] = system: DU-145; experiment: Induction of apoptosis in human DU145 cells assessed as necrotic cells at 1 uM after 48 hrs by annexin V FITC/PI dual staining assay (reference value: 0.31 %); format: functional
[25] = system: DU-145; experiment: Induction of apoptosis in human DU145 cells assessed as viable cells at 1 uM after 48 hrs by annexin V FITC/PI dual staining assay (reference value: 96.45 %); format: functional; conditions: DU-145, 48 h, read-out: Activity
[26] = system: DU-145; experiment: Induction of apoptosis in human DU145 cells assessed as late apoptotic cells at 1 uM after 48 hrs by annexin V FITC/PI dual staining assay (reference value: 2.47 %); format: functional
[27] = system: DU-145; experiment: Induction of apoptosis in human DU145 cells assessed as early apoptotic cells at 1 uM after 48 hrs by annexin V FITC/PI dual staining assay (reference value: 0.77 %); format: functional

IC50 [1]: 60.4 µM
IC50 [2]: 79.4 µM
IC50 [3]: 31.6 µM
IC50 [4]: 92.6 µM
IC50 [5]: 32 µM
SMILES: Cc1ccc(S(=O)(=O)N[C@H](C(=O)N2Cc3ccccc3[C@@H](OCc3ccccc3)[C@@H]2CO)C(C)C)cc1

IC50 [1]: 18.6 µM
IC50 [2]: 9.33 µM
IC50 [3]: 6.16 µM
IC50 [4]: 11.6 µM
IC50 [5]: 7.94 µM
SMILES: CC#CC(=O)N1Cc2ccccc2[C@@H](OCc2ccccc2)[C@@H]1CO

IC50 [1]: 37.3 µM
IC50 [2]: 63 µM
IC50 [3]: 41.3 µM
IC50 [4]: 67.6 µM
IC50 [5]: 79.4 µM
SMILES: COc1cc(/C=C/C(=O)N2Cc3ccccc3[C@@H](OCc3ccccc3)[C@@H]2CO)ccc1O

IC50 [1]: 2.51 µM
IC50 [2]: 1.26 µM
IC50 [3]: 0.72 µM
IC50 [4]: 3.16 µM
IC50 [5]: 0.87 µM
IC50 [14]: 1.68 µM
SMILES: Cc1ccc(S(=O)(=O)N2CC(=O)N3Cc4ccccc4[C@@H](OCc4ccccc4)[C@@H]3C2)cc1
Activity [6]: 5.02%
Activity [7]: 46.74%
Activity [8]: 0.9%
Activity [9]: 44.17%
Activity [10]: 8.22%
Activity [11]: 67.34%
Activity [12]: 2.64%
Activity [13]: 17.68%
Activity [15]: Active
Activity [16]: Active
fold change (FC) [17]: 3
Activity [18]: Active
Activity [19]: Active
Activity [20]: 0.63%
viability at 0.5 µM [21]: 90.1%
Activity [22]: 6.47%
Activity [23]: 2.79%
Activity [24]: 4.48%
viability at 1 µM [25]: 65.6%
Activity [26]: 25.79%
Activity [27]: 4.15%

IC50 [1]: 11.5 µM
IC50 [2]: 6.03 µM
IC50 [3]: 3.8 µM
IC50 [4]: 15.1 µM
IC50 [5]: 5.05 µM
SMILES: Cc1ccc(S(=O)(=O)NCC(=O)N2Cc3ccccc3[C@@H](OCc3ccccc3)[C@@H]2CO)cc1

IC50 [1]: 39.8 µM
IC50 [2]: 25.1 µM
IC50 [3]: 12.9 µM
IC50 [4]: 27.7 µM
IC50 [5]: 20.7 µM
SMILES: O=C(/C=C/c1ccccc1)N1Cc2ccccc2[C@@H](OCc2ccccc2)[C@@H]1CO

IC50 [3]: 1.3 µM
IC50 [4]: 2.29 µM
SMILES: COc1cccc2c1C(=O)c1c(O)c3c(c(O)c1C2=O)C[C@@](O)(C(=O)CO)C[C@@H]3O[C@H]1C[C@H](N)[C@H](O)[C@H](C)O1 [DOXORUBICIN]

IC50 [1]: 55.1 µM
IC50 [2]: 39.8 µM
IC50 [3]: 29.9 µM
IC50 [4]: 32.8 µM
IC50 [5]: 31 µM
SMILES: COc1cccc(/C=C/C(=O)N2Cc3ccccc3[C@@H](OCc3ccccc3)[C@@H]2CO)c1OC

IC50 [1]: 19.2 µM
IC50 [2]: 4.36 µM
IC50 [3]: 2.08 µM
IC50 [4]: 15.8 µM
IC50 [5]: 2.82 µM
SMILES: O=C(/C=C/c1cccc(O)c1)N1Cc2ccccc2[C@@H](OCc2ccccc2)[C@@H]1CO
